# pIC50: −log10 of the molar value. Like-named read-outs stand apart in the source and are kept apart here.
# Assays:
# MATE1 = MATE1 (Homo sapiens, UniProt Q96FL8); assay: MATE1 inhibition in transfected HEK cells; format: in vitro ADME
# Outline: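 HEK cells were transfected with MRP2, MATE1 or MATE2-K. Pairs were CDCF/benzbromarone (MRP2), metformin/cimetidine (MATE1) and metformin/pyrimethamine (MATE2-K). Probe transport was assessed with and without test compound, and IC50 was determined.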
# OATP2B1 = OATP2B1 (Homo sapiens, UniProt O94956); assay: OATP2B1 uptake inhibition in transfected HEK cells; format: in vitro ADME
# Outline: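 HEK cells overexpressing NTCP, OAT1, OAT3, OATP2B1, OCT1 or OCT2 were incubated with probe substrate. Pairs were estrone 3-sulfate/cyclosporin A (NTCP), PAH/probenecid (OAT1), furosemide/probenecid (OAT3), estrone 3-sulfate/glibenclamide (OATP2B1), 3H-MPP+/decynium 22 (OCT1) and 3H-MPP+/imipramine (OCT2). IC50 was determined with and without test compound, at ≤50 µM for the parent and ≤10 µM for the metabolite.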
# CYP1A2 = biological target: T1, CYP1A2 (Homo sapiens, UniProt P05177); assay: biochemical; format: in vitro ADME
# T1 sequence (P05177 1-516): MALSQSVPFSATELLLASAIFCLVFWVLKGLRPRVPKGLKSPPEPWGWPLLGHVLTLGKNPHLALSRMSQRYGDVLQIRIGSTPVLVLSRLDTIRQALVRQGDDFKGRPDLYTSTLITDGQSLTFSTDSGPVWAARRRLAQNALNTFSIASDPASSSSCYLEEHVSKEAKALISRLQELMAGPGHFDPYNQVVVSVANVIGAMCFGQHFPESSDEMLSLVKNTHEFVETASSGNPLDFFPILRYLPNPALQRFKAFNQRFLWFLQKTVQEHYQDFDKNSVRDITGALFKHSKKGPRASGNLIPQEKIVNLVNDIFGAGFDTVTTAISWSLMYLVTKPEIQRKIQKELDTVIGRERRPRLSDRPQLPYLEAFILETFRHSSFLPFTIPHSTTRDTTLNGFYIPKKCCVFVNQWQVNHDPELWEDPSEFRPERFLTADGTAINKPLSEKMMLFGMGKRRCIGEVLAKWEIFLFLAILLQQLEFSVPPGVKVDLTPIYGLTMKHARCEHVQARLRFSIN
# CYP2B6 [1] = biological target: T2, CYP2B6 (Homo sapiens, UniProt P20813); assay: biochemical; format: in vitro ADME
# T2 sequence (P20813 1-491): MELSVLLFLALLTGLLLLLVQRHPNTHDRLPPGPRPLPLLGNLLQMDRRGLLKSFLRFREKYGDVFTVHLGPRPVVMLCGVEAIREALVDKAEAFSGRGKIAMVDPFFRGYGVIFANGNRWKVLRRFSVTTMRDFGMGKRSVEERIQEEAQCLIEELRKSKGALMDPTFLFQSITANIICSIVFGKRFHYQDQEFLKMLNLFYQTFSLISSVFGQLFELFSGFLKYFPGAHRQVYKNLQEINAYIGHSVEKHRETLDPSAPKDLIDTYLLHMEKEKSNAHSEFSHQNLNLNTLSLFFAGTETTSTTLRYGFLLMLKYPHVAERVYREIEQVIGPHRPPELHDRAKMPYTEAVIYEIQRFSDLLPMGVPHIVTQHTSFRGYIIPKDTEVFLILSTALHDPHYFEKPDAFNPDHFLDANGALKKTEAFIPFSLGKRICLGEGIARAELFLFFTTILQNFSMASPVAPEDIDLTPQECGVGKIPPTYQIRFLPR
# CYP2C8 = biological target: T3, CYP2C8 (Homo sapiens, UniProt P10632); assay: CYP2C8 inhibition in human liver microsomes; format: in vitro ADME
# T3 sequence (P10632 1-490): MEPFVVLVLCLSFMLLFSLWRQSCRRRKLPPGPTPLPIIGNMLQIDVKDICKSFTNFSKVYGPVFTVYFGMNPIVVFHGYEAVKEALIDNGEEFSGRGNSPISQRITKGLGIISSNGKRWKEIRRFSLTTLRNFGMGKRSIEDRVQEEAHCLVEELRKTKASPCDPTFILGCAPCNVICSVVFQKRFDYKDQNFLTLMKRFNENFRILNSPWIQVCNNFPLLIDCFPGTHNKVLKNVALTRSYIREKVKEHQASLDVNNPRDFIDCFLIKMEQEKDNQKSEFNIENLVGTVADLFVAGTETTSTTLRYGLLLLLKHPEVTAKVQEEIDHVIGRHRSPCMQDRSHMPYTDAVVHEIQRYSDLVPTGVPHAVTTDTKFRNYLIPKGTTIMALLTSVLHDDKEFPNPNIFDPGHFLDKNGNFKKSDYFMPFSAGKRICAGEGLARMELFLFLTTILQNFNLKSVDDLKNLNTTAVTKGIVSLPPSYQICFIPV
# Outline: (§1)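 Pooled human liver microsomes were incubated with standard CYP-selective substrates, with and without test compound at 0.03–100 μM. Standard selective inhibitors for each isoform ran in parallel as positive controls. Read-out was IC50. For CYP3A4 only, time-dependent inhibition was also tested after 30 min preincubation, using midazolam and testosterone as substrates.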
# CYP3A4 [2] = biological target: CYP3A4 (Homo sapiens, UniProt P08684); assay: CYP3A4 inhibition in human liver microsomes; format: in vitro ADME
# Outline: as §1
# CYP3A4 [3] = assay: Relative induction score; parameters: species or system human; details: sensitive CYP3A4 substrate midazolam
# Outline: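 The relative induction score (RIS) method was applied to CYP3A4 induction data from hepatocytes of three donors treated for 3 days. Strong, moderate and weak reference inducers (rifampicin, bosentan, pioglitazone) served as calibrators for estimating clinical DDI risk.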
# P-gp and BCRP = assay: Efflux in wildtype Caco-2 cells; format: in vitro ADME; details: human
# Outline: (§2)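 Bidirectional transport was measured in wildtype Caco-2 cells and in proprietary derivatives with reduced BCRP (CPT-B1) or P-gp (CPT-P1) expression. Test compound was used at 0.5, 2 and 10 μM in wildtype cells and at 2 μM in the reduced-expression lines. Probe substrates served as positive controls and reference inhibitors as negative controls. Efflux ratios were calculated.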
# P-gp = P-gp (Homo sapiens, UniProt P08183); assay: Efflux in CPT-P1 cells; format: in vitro ADME; details: Caco-2
# Outline: as §2
# [4] = Phase I study: darolutamide effect on rosuvastatin pharmacokinetics; format: in vivo, human; details: darolutamide 600 mg BID with single dose rosuvastatin 5 mg
# [5] = darolutamide 600 mg; ref data on file; cited from earlier work
# CYP2B6 [6] = format: in vitro ADME; details: primary human hepatocytes, three donors, 3 days dosing, 0.005–10 mg/l
# [7] = read-out: IC50, CYP3A4 (with pre-incubation), human liver microsomes, substrate midazolam, 30 min pre-incubation
# [8] = read-out: IC50, CYP3A4 (with pre-incubation), human liver microsomes, substrate testosterone, 30 min pre-incubation
# Chain of CYP3A4 (Homo sapiens, UniProt P08684) (P08684 whole entry): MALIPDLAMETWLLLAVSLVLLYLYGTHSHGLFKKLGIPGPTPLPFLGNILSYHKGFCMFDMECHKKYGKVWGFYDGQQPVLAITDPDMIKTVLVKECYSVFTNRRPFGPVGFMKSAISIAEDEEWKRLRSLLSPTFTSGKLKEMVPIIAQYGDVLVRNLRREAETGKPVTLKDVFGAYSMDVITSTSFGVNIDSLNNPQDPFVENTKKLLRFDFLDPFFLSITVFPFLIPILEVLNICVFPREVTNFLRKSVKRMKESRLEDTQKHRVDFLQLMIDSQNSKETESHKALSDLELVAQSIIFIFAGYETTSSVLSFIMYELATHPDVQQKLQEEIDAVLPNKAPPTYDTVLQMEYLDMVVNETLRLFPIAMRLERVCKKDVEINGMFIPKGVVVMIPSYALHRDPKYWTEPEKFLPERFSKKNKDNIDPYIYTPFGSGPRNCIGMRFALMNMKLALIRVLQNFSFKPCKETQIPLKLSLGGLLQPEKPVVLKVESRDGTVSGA
# Chain of MATE1 (Q96FL8 whole entry): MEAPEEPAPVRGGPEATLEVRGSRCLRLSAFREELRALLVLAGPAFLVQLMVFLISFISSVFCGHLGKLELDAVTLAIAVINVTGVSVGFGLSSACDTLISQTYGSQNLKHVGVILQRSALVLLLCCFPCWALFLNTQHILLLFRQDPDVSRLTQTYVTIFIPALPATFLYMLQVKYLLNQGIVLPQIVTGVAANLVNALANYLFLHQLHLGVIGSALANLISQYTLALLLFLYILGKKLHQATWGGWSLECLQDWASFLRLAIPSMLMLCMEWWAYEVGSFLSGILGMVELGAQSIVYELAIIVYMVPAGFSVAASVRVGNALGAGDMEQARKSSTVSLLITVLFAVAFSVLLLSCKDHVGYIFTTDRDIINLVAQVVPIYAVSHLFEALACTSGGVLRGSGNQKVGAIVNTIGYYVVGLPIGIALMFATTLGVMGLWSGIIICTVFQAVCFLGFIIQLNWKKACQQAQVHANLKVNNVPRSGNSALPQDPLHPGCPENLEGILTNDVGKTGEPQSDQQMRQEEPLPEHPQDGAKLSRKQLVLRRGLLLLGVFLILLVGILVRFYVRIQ
# Chain of OATP2B1 (O94956 whole entry): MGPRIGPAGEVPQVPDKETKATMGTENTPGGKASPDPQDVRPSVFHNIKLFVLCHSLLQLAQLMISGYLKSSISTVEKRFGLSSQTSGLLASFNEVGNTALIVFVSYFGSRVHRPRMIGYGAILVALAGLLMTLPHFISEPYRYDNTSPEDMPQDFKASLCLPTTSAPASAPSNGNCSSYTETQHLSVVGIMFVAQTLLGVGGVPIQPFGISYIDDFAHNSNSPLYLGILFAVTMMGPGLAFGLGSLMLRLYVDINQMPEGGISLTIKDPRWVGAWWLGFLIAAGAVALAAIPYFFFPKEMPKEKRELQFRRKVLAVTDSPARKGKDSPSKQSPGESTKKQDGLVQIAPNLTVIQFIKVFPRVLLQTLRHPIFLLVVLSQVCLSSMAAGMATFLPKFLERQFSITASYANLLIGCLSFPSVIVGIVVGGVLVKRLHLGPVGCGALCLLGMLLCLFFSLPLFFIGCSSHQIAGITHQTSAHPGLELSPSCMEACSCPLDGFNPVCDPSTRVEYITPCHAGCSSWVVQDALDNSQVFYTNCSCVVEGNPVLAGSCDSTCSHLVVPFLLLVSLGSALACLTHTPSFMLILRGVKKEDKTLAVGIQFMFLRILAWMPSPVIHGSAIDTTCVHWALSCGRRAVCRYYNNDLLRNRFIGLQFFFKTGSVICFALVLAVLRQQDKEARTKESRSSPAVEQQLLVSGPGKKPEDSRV
# Chain of P-gp (P08183 whole entry): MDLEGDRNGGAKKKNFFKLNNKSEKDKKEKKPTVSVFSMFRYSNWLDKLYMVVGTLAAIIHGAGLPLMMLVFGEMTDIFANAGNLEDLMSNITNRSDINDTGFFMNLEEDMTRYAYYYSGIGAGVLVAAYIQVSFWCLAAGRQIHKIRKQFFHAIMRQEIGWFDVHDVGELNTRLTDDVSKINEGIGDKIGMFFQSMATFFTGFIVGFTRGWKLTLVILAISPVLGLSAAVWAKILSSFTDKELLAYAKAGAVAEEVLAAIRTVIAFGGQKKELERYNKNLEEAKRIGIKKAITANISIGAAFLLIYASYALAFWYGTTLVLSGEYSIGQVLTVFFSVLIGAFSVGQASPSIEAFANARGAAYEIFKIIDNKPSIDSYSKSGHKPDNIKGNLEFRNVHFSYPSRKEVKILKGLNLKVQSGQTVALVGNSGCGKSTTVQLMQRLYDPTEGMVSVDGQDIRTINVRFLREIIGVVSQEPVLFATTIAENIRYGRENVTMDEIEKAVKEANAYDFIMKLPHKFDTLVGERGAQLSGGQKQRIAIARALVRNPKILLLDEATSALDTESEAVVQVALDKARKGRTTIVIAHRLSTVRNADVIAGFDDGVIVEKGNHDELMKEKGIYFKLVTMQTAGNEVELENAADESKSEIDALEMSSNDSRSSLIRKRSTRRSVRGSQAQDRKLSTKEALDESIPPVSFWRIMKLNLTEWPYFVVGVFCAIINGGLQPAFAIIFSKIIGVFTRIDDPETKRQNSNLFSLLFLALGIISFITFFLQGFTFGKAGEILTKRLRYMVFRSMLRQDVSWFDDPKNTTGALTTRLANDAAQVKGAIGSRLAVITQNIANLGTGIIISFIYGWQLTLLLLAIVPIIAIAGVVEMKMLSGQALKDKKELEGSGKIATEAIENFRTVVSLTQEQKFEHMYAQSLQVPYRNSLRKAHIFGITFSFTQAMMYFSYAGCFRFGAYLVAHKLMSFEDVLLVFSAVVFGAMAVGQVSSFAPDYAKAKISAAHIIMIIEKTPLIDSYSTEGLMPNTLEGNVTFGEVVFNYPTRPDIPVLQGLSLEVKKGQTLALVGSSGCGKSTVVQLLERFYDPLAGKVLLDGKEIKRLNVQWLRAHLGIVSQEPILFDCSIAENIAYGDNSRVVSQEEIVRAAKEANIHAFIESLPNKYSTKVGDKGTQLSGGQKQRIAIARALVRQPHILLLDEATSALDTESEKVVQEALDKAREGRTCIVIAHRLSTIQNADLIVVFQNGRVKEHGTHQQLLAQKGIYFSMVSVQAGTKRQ
compound,measurement,setting,value
"CC(O)c1cc(C(=O)N[C@@H](C)Cn2ccc(-c3ccc(C#N)c(Cl)c3)n2)[nH]n1 (stereo partly shown) [Darolutamide, darolutamide]",pIC50,MATE1,4.49
same,pIC50,OATP2B1,< 4.30
same,pIC50,CYP1A2,< 4.00
same,pIC50,CYP2B6 [1],< 4.00
same,pIC50,CYP2C8,< 4.00
same,pIC50,CYP3A4 [2],< 4.00
same,pIC50,CYP3A4 [2]; [7],< 4.00
same,pIC50,CYP3A4 [2]; [8],< 4.00
same,Overall assessment of CYP3A4 induction (RIS method),CYP3A4 [3],moderate-to-strong inducers
same,efflux ratio at 0.5 μM,P-gp and BCRP,78
same,efflux ratio at 2 μM,P-gp and BCRP,98
same,efflux ratio at 10 μM,P-gp and BCRP,14
same,efflux ratio at 2 μM,P-gp,3.6
same,effect of rosuvastatin on darolutamide exposure,[4],no clinically relevant effects
same,clinically relevant intestinal concentration,[5],270 µM
"CC(=O)c1cc(C(=O)N[C@@H](C)Cn2ccc(-c3ccc(C#N)c(Cl)c3)n2)[nH]n1 [Keto-darolutamide, keto-darolutamide]",pIC50,"MATE1; read-out: IC50, MATE1, HEK cells, substrate metformin, reference cimetidine",< 5.00
same,pIC50,"CYP1A2; read-out: IC50, CYP1A2, human liver microsomes, substrate phenacetin",< 4.00
same,pIC50,"CYP2B6 [1]; read-out: IC50, CYP2B6, human liver microsomes, substrate bupropion",4.27
same,pIC50,"CYP2C8; read-out: IC50, CYP2C8, human liver microsomes, substrate paclitaxel",4.31
same,pIC50,CYP3A4 [2]; [7],< 4.30
same,pIC50,CYP3A4 [2]; [8],< 4.30
same,pIC50,"CYP3A4 [2]; read-out: IC50, CYP3A4, human liver microsomes, substrate midazolam",< 4.30
same,pIC50,"CYP3A4 [2]; read-out: IC50, CYP3A4, human liver microsomes, substrate testosterone",< 4.30
same,maximal fold induction of CYP2B6,CYP2B6 [6],< 2 fold
same,Overall assessment of CYP3A4 induction (RIS method),CYP3A4 [3],weak-to-moderate inducer

# — paper PMC6828636 (European Journal of Drug Metabolism and Pharmacokinetics, 2019)
